Experimental findings from ChEMBL document CHEMBL1287659, “Phenylmethylene hydantoins as prostate cancer invasion and migration inhibitors. CoMFA approach and QSAR analysis” (Eur J Med Chem, 2010) are described below.

In assay [1] the test system is PC-3. Nature of the assay: Antimetastatic activity against human PC3 cells after 24 hrs by wound-healing assay. Format: functional, cell-based. The following applies: for IC50: PC-3, 24 h. A digest of the protocol: (§1)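 Scratch wound in PC-3 monolayer. Compounds dissolved in DMSO, added in triplicate, DMSO as vehicle control. Incubation 24 h, serum-starved. Cells then fixed and Diff-Quick stained. Cells migrated into the wound counted in three or more random fields at 400×, mean ± SEM per field. IC50 by nonlinear regression of log concentration versus cells/well.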

The subject of assay [2] is PC-3. Nature of the assay: Antimetastatic activity against human PC3 cells at 100 uM after 24 hrs by wound-healing assay. Format: functional. The following applies: PC-3, 24 h. A digest of the protocol:
as §1

The subject of assay [3] is PC-3. Nature of the assay: Antiinvasive activity against human PC3 cells at 50 uM by cultrex cell invasion assay. Format: functional, cell-based. A digest of the protocol: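 Basement membrane extract coated upper chambers (4 h, 37 °C, 5% CO2) seeded with 50,000 PC-3 cells in serum-free RPMI plus compound at 50 µM. Lower chamber: RPMI, 10% FBS, fibronectin and N-formyl-met-leu-phe (10 nM) as chemoattractants. Migration 24 h at 37 °C. Invaded cells loaded with calcein-AM, fluorescence at 485/520 nm, counts from standard curve; n = 3, SD.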

The subject of assay [4] is PC-3. Put plainly: Antimetastatic activity against human PC3 cells at 50 uM after 24 hrs by wound-healing assay. Format: functional. The following applies: PC-3, 24 h. A digest of the protocol:
as §1

In assay [5] the test system is PC-3. Nature of the assay: Ratio of compound IC50 to 5-(4-(ethylthio)benzylidene)imidazolidine-2,4-dione IC50 for human PC3 cells at 100 uM after 24 hrs by wound-healing assay. Format: functional.
The subject of assay [6] is PC-3. Nature of the assay: Cytotoxicity against human PC3 cells up to 200 uM after 72 hrs by MTT assay. The format is functional, cell-based. A digest of the protocol: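 PC-3 cells seeded at 8 × 10³ per well, attached 24 h. Switched to serum-free RPMI with compound at up to 200 µM, 72 h at 37 °C, 5% CO2. MTT added for 4 h, then solubilization/stop solution. Absorbance read at 570 nm; cells/well from a hemocytometer-based standard curve.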
A general note: Tetrazolium assays rely on reduction of a dye to a coloured formazan, in cell work by metabolically active cells.

Structures are written as SMILES. Active and inactive are the calls of the source. No cut-off for these calls is given here.

For orientation: inhibition means how much of the control response was suppressed. A low value points to little suppression.

For the compound `O=C1NC(=O)/C(=C/c2ccc(O)cn2)N1`, the IC50 in assay [1] (read-out: pIC50 (converted)) is 81.8 µM.

In assay [2], `CSc1ccc(/C=C2\NC(=O)NC2=O)cc1` gave an inhibition at 100 µM of 80.9%. Also, the result in assay [3] was Active. For the same compound, the IC50 in assay [1] (read-out: IC50) and in assay [1] (read-out: pIC50 (converted)) was 44.7 µM throughout.

`CCCOc1ccc(/C=C2\NC(=O)NC2=O)c(OCCC)c1` had an inhibition at 100 µM in assay [2] of 68.4%. Further, the IC50 in assay [1] (read-out: IC50) and in assay [1] (read-out: pIC50 (converted)) was 77.1 µM throughout.

Turning to `O=C1NC(=O)/C(=C/c2ccc(O)cc2)N1` [4-HYDROXYPHENYLMETHYLENE HYDANTOIN], the inhibition at 100 µM in assay [2] was found to be 34%. The IC50 in assay [1] (read-out: IC50) and in assay [1] (read-out: pIC50 (converted)) was 128 µM in each case.

On to `O=C1NC(=O)/C(=C/c2ccncc2)N1`, for which the IC50 in assay [1] (read-out: pIC50 (converted)) was 178 µM.

As to `CC(C)CCOc1ccc(/C=C2\NC(=O)NC2=O)cc1`, the inhibition at 100 µM in assay [2] came to 66.7%. Further, the results for the IC50 in assay [1] (read-out: IC50) and in assay [1] (read-out: pIC50 (converted)) were 46.1 µM and 46 µM, respectively.

Turning to `COc1cc(/C=C2\NC(=O)NC2=O)ccc1OCC(=O)N1CCOCC1`, the inhibition at 100 µM in assay [2] worked out at 33.2%. Besides, the IC50 in assay [1] (read-out: IC50) and in assay [1] (read-out: pIC50 (converted)) was 94 µM throughout.

For `O=C1NC(=O)/C(=C/c2cnc[nH]2)N1`, in assay [1] (read-out: pIC50 (converted)), the IC50 was 54.2 µM.

Take `Cc1nc[nH]c1/C=C1\NC(=O)NC1=O`: the IC50 in assay [1] (read-out: pIC50 (converted)) is 95.1 µM.

`COc1c(/C=C2\NC(=O)NC2=O)ccc(OC(C)(C)C)c1Cl`: the inhibition at 100 µM in assay [2] was 39%. Besides, the IC50 in assay [1] (read-out: IC50) and in assay [1] (read-out: pIC50 (converted)) was 91 µM in each case.

With `C#CCOc1c(Cl)cc(/C=C2\NC(=O)NC2=O)cc1OC`, in assay [2], testing at 100 µM gave an inhibition of 88.8%. Besides, in assay [3], the outcome was Active. Further, the IC50 in assay [1] (read-out: IC50) and in assay [1] (read-out: pIC50 (converted)) was 21.8 µM throughout.

Consider `O=C1NC(=O)/C(=C/c2c[nH]c3ncccc23)N1`, for which the IC50 in assay [1] (read-out: pIC50 (converted)) was 49.7 µM.

In assay [2], `CCCOc1ccc(/C=C2\NC(=O)NC2=O)c(OC)c1` registered an inhibition at 100 µM of 23%. Also, the IC50 in assay [1] (read-out: IC50) and in assay [1] (read-out: pIC50 (converted)) was 110 µM throughout.

Consider `CCOc1cc(/C=C2\NC(=O)NC2=O)cc(Br)c1OCC`, for which, in assay [2], the inhibition at 100 µM was determined as 77.5%. Moreover, the result in assay [3] was Active. Further, the figures for the IC50 in assay [1] (read-out: IC50) and in assay [1] (read-out: pIC50 (converted)) were 35.7 µM and 35.6 µM, respectively.

For the compound `CCSc1ccc(/C=C2\NC(=O)NC2=O)cc1`, the outcome in assay [3] was Active. Further, 50 µM produced 42.9% inhibition in assay [4]. Also, the IC50 in assay [1] (read-out: IC50) and in assay [1] (read-out: pIC50 (converted)) was 42.9 µM in each case.

In assay [2], `CCCOc1c(Br)cc(/C=C2\NC(=O)NC2=O)cc1OC` displayed an inhibition at 100 µM of 97.4%. The result in assay [3] was Active. The “Ratio IC50” value in assay [5] is 5. The outcome in assay [6] was inactive. Further, the Activity result in assay [1] was “Dose-dependent effect”. Moreover, the IC50 in assay [1] (read-out: IC50) was 8.1 µM; in assay [1] (read-out: pIC50 (converted)), 8.09 µM.

Consider `O=C1NC(=O)/C(=C/c2cc(O)c[nH]2)N1`, for which the IC50 in assay [1] (read-out: pIC50 (converted)) is 99.1 µM.

Consider `CC(C)(C)Oc1ccc(/C=C2\NC(=O)NC2=O)cc1`, for which the inhibition at 100 µM in assay [2] amounted to 52.7%. The IC50 is 60.8 µM in assay [1] (read-out: IC50) and 60.7 µM in assay [1] (read-out: pIC50 (converted)).

Consider `O=C1NC(=O)/C(=C/c2cccc3c2OCO3)N1`, for which, in assay [1] (read-out: pIC50 (converted)), the IC50 is 155 µM.

For `O=C1NC(=O)/C(=C/c2ccc(N3CCCC3)cc2)N1`, the inhibition at 100 µM in assay [2] amounted to 75.9%. Besides, in assay [3], the result was Active. Further, the IC50 in assay [1] (read-out: IC50) was 48.7 µM; in assay [1] (read-out: pIC50 (converted)) it was 48.6 µM.

For `COc1cc(/C=C2\NC(=O)NC2=O)ccc1OCC(=O)N1CCCC1`, in assay [2], the inhibition at 100 µM was found to be 36.3%. Further, the IC50 was 86 µM in assay [1] (read-out: IC50) and 85.9 µM in assay [1] (read-out: pIC50 (converted)).

Take `O=C1NC(=O)/C(=C/c2cc(I)c[nH]2)N1`: in assay [1] (read-out: pIC50 (converted)), the IC50 is 199 µM.

Consider `COc1cc(/C=C2\NC(=O)NC2=O)ccc1OCC(=O)c1ccccc1`, for which the inhibition at 100 µM in assay [2] is 91.8%. The result in assay [3] was Active. Further, the IC50 in assay [1] (read-out: IC50) and in assay [1] (read-out: pIC50 (converted)) was 19.7 µM each time.

The compound `CCCOc1cc(OC)c(/C=C2\NC(=O)NC2=O)c(OC)c1Cl` came in with an inhibition at 100 µM in assay [2] of 19%. In addition, the IC50 in assay [1] (read-out: IC50) and in assay [1] (read-out: pIC50 (converted)) was 187 µM in each case.

Consider `O=C1NC(=O)/C(=C/c2ccc(OCc3ccc(F)cc3)cc2)N1`, for which the inhibition at 100 µM in assay [2] turned out to be 76.3%. In addition, in assay [3], the outcome was Active. The IC50 in assay [1] (read-out: IC50) and in assay [1] (read-out: pIC50 (converted)) was 23.8 µM throughout.

Take `O=C1NC(=O)/C(=C/c2cccc(-c3cccs3)n2)N1`: the outcome in assay [3] was Active. For the same compound, in assay [1] (read-out: pIC50 (converted)), the IC50 is 32.4 µM.

On to `O=C1NC(=O)/C(=C/c2cccc3c2NCC3)N1`, for which the IC50 in assay [1] (read-out: pIC50 (converted)) is 86.5 µM.

For the compound `COc1cccc(/C=C2\NC(=O)NC2=O)n1`, the IC50 in assay [1] (read-out: pIC50 (converted)) is 59.8 µM.
